Screening data as filed in PubChem.
Only some compounds are listed: those with a hit (about 3.1% of all), similar ones and a draw of the others.
Insulin prom inh = TRM-6 insulin promoter activity inhibition. TRM-6 cells (human fetal islet line), insulin promoter-eGFP reporter, imaging; reporter expression induced with tamoxifen. inhibition, % at 2 µM. 0.9% of 130,000 active. AID 1273;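 active = inhibition above the mean plus 3 SD, with well images judged a real hit on visual review, cut at about 60% in these data, passing the limit was not always enough; inconclusive = inhibition over the cutoff but images rejected on review; inactive = inhibition not above the cutoff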
Ins promoter up = MIN6 insulin promoter up-regulation; MIN6 insulin promoter-GFP reporter, high-content imaging; stronger effect = higher value; z-score at 5 µM; 0.3% of 190,000 active; AID 1625;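 active = z-score above 3 at 5 µM with at least 500 cells counted in the well; inconclusive = wells under 500 cells, flagged as cytotoxic or low count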
RAM inhibit = inhibitors of the yeast RAM network. S. cerevisiae dse1pr::URA3 reporter, 5-FOA growth OD615, 2 d; analog-sensitive cbk1-as2 kinase mutant strain. inhibition, % at 50 µM. 1.8% of 190,000 active. AID 868;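 active = inhibition above a set limit, 3 SD over mean compound inhibition, cut at about 8.4% in these data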;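 note: 0% = DMSO-only wells with no growth and 100% = 10 µM 1-NA-PP1 full growth; inhibition rescues growth on 5-FOA so higher OD means more RAM inhibition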
BB579 growth dn = yeast BB579 growth reduction in restrictive medium. S. cerevisiae BB579 growth, OD615, 48 h. inhibition, % at 10 µM. 0.51% of 140,000 active;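 active = inhibition above a set limit, 3 SD over the mean compound inhibition, cut at about 44% in these data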
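Test system: S. cerevisiae DeaD strain BB579 yeast; Medium: restrictive CSMM-D medium; Compound: one dose, 10 µM compound with 0.25% DMSO; Incubation: 4 h cell preincubation, 48 h compound exposure, 30 °C humidified; Signal: OD at 615 nm; Benchmarks: amphotericin B at 10 µg/mL as positive control.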
Yeast life ext = extends the lifespan of yeast | S. cerevisiae growth with nicotinamide, OD615; deaD strain in restrictive glucose medium | inhibition of the nicotinamide effect, % at 10 µM | 0.68% of 130,000 active | AID 775;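 active = inhibition above a set limit, placed 3 SD over the median of all compounds, cut at about 26% in these data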;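 note: 0% = nicotinamide-treated wells and 100% = cells grown without nicotinamide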
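Buffer or medium: CSMM-D glucose medium, restrictive; test system: modified budding yeast, DeaD strain; compound: single dose 10 µM compound, 0.25% DMSO; schedule: culture preincubation 4 h, compound exposure 48 h, both 30 °C; detection: optical density (absorbance) at 615 nm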
* hit, by the source's call; ? = inconclusive; / = no result shown.

SMILES | Insulin prom inh | Ins promoter up | RAM inhibit | BB579 growth dn | Yeast life ext
CCc1ccc(N(CC(=O)NC2CCCC2)S(=O)(=O)c2c(C)noc2C)cc1 | / | -0.52 | 9.0* | -99.4 | 0.0
NC(=NCCc1c[nH]c2ccccc12)NC(=O)c1ccc(F)cc1 | / | -0.61 | / | / | /
COC(=O)c1cn(NC(=O)c2ccc([N+](=O)[O-])cc2Cl)c(=O)c2ccccc12 | / | 0.61 | 2.4 | / | /
CC(C)C1C(c2ccccc2)N(C)C(c2ccccc2)CC1(O)c1ccccc1 (configuration not stated) | / | -0.64 | 0.0 | -69.4 | 46.2*
COc1ccc(N(C(=O)Cc2cccs2)C2C=CS(=O)(=O)C2)cc1 (configuration not stated) | / | 3.14* | 1.6 | / | /
NCCNC[C@@H]1COC2(CCCCCCCCCCC2)O1 | / | -0.33 | / | / | /
Cc1ccc2[nH]c3c(c2c1)CC/C(=C/c1ccccc1)C3=O | -32.4 | 0.11 | 4.2 | -86.2 | 80.9*
O=C(NC1CCCCC1)C(c1ccccn1)N(C(=O)c1csnn1)C1CC1 (configuration not stated) | / | / | -0.2 | / | /
COc1ccc(CN2CCN(C(=O)CC(C)C)CC2)c2ccccc12 | 75.3* | 1 | 0.3 | 11.3 | -4.6
Cc1ccc(N(CCC(=O)O)S(=O)(=O)c2ccccc2)cc1 | 0.0 | / | 0.7 | -14.0 | -0.6
CCOc1ccc(N(C)S(=O)(=O)c2ccc3[nH]cc(C(=O)NCC4CCCO4)c(=O)c3c2)cc1 (configuration not stated) | 31.6 | -1.71 | 10.6* | -13.0 | -5.8
N#Cc1nc(COc2ccccc2)oc1N1CCC(Cc2ccccc2)CC1 | 27.3 | 0.52 | 10.8* | -62.0 | 5.5
Brc1ccc(-c2nnc3ccc(Nc4ccccc4)nn23)cc1 | -40.0 | / | 5.3 | -26.7 | 2.2
O=C(O)CCN1CC2([N+](=O)[O-])CC=C(OCCO)C([N+](=O)[O-])(C1)C2 (configuration not stated) | 35.0 | / | 0.2 | / | /
Cc1nnc(SC(C)C(=O)Nc2ccc3c(c2)OCCO3)s1 (configuration not stated) | / | 0.75 | 1.8 | -52.8 | -7.5
COC(=O)c1ccc(C(=O)OC)c(NC(=O)COC(=O)c2ccc(OC)c(OC)c2OC)c1 | / | -0.05 | 10.6* | -22.0 | 10.7
CCCc1ccc(C(=O)NNc2ccccc2F)cc1 | / | -0.27 | / | / | /
Cc1ccc2[nH]c3c(=O)n(N)c(C)nc3c2c1 | 93.8* | 0 | 0.4 | / | /
CCOC(=O)c1ccccc1NC(=O)c1cc(S(=O)(=O)N2CCOCC2)ccc1F | -9.7 | / | 1.2 | -11.0 | -10.0
CCOC(=O)C1=C(C)Nc2nc(=S)[nH]n2C1c1ccc(Cl)cc1 (configuration not stated) | 37.1 | -0.87 | 3.3 | -49.6 | 61.8*
C=CCn1c2ccccc2n2nc(C)c(=O)nc12 | 81.2* | 0.14 | 0.4 | -31.6 | /
Cc1cccc(NC(=S)NCCC(c2ccccc2)c2ccccc2)c1 | -48.6 | -0.24 | 6.6 | 31.7 | 2.3
O=C1OC2CC3CC1CC(O)(C3)C2 (configuration not stated) | 85.7* | / | 3.2 | -15.2 | -16.2
COc1ccc2[nH]c3c(=O)n(N)c(C)nc3c2c1 | 80.7* | -0.42 | 0.1 | -21.9 | -1.8
CN(c1cccc(Cl)c1)S(=O)(=O)c1cccc(C(=O)NC2=NCCS2)c1 | -21.1 | 3.48* | 3.0 | -4.5 | -11.4
SMILES | Insulin prom inh | Ins promoter up | RAM inhibit | BB579 growth dn | Yeast life ext
CSc1cc(C)c(OCC(=O)Nc2ccc(NC(C)=O)cc2)c(C)c1 | / | -0.22 | 3.9 | / | /
O=C1OCC(CO)(CO)N=C1NNc1ccccc1[N+](=O)[O-] | / | -0.41 | / | / | /
COC(=O)c1[nH]c2ccccc2c1NC(=O)CN1CCN(C(=O)c2ccco2)CC1 | 90.9* | -0.2 | 1.3 | -40.8 | -7.4
CCOC(=O)N1CCN(C(=O)CCSCCc2ccncc2)CC1 | 78.6* | -1.14 | 0.4 | -9.0 | -3.9
Cc1c(CN2CCCC(C(=O)c3cccc(OC(C)C)c3)C2)c(=O)n(-c2ccccc2)n1C (configuration not stated) | / | -0.29 | 0.1 | / | /
O=C(Nc1cccc([N+](=O)[O-])c1)c1ccncc1 | 38.8 | -0.14 | 4.7 | -24.6 | -1.4
Cc1cccn2cc(-c3ccc(Cl)cc3)nc12 | / | -0.43 | -0.5 | / | /
CC(C)Cn1c(N2CCN(CC(=O)Nc3ccc(Cl)cc3)CC2)nc2ccccc21 | 38.5 | 0.41 | 0.2 | / | /
